Assay results from different studies.
Protocols differ between the studies behind these lines.
PTGS1: Prostaglandin G/H synthase 1 (PTGS1, Ovis aries, UniProt P05979)
RPS6KA3: Ribosomal protein S6 kinase alpha-3 (RPS6KA3, Homo sapiens, UniProt P51812)
PTPN11: Tyrosine-protein phosphatase non-receptor type 11 (PTPN11, Homo sapiens, UniProt Q06124)
Somatostatin receptor type 2: Somatostatin receptor type 2 (Rattus norvegicus, UniProt P30680)
BCHE: Cholinesterase (BCHE, Equus caballus, UniProt P81908)
DRD1: D(1A) dopamine receptor (DRD1, Homo sapiens, UniProt P21728)
NTRK2: BDNF/NT-3 growth factors receptor (NTRK2, Homo sapiens, UniProt Q16620)
CYP2B6: Cytochrome P450 2B6 (CYP2B6, Homo sapiens, UniProt P20813)
SIRT3: NAD-dependent protein deacetylase sirtuin-3, mitochondrial (SIRT3, Homo sapiens, UniProt Q9NTG7)

`COC(=O)[C@H](Cc1ccc(OP(=O)(O)O)c(OP(=O)(O)O)c1)NC(=O)OCC1c2ccccc2-c2ccccc21` gave an IC50 of 15800 nM (Signal transducer and activator of transcription 5A, SH2 (Homo sapiens, UniProt P42229); ligand displacement, FP).
For `COc1ccc(Nc2c(-c3ccc(S(C)(=O)=O)cc3)nc3cccc(C)n23)cc1`, the IC50 was 21100 nM (PTGS1; enzyme activity, inhibitor, fluorescence).
`CN1CCN(c2ccc(Nc3ncc4cc(C#N)c(=O)n(C5CCCC5)c4n3)cc2)CC1` gave an IC50 of 380 nM (RPS6KA3; enzyme activity, inhibitor).
For `N[C@@H](CC(=O)O)C(=O)N[C@@H](Cc1ccccc1)C(=O)O`, the IC50 was 109000 nM (PTPN11; enzyme activity, inhibitor, absorbance; pH 7.4).
With `CC(=O)N1C[C@@H](CCN2CCC(c3c[nH]c4cc(Cl)ccc34)CC2)c2ccccc21` the IC50 was 242 nM (Sodium-dependent serotonin transporter (SLC6A4, Homo sapiens, UniProt P31645); ligand displacement, radioligand; cell membranes).
The IC50 of `Cc1cc(-c2ccc(NC(=O)[C@H](CCCCNC(=O)CCN3C(=O)CC(SCC(=O)N[C@H](Cc4ccccc4)C(=O)N[C@H]4CSSC[C@@H](C(=O)N[C@H](C(=O)O)[C@@H](C)O)NC(=O)[C@H]([C@@H](C)O)NC(=O)[C@H](CCCCN)NC(=O)[C@@H](Cc5c[nH]c6ccccc56)NC(=O)[C@H](Cc5ccc(O)cc5)NC4=O)C3=O)NC(=O)CN3CCN(CC(=O)O)CCN(CC(=O)O)CCN(CC(=O)O)CC3)c(C)c2)ccc1N=Nc1ccc2c(S(=O)(=O)O)cc(S(=O)(=O)O)c(N)c2c1O` (some centres unmarked) is reported as 9.16 nM (Somatostatin receptor type 2; ligand displacement).
`CC(=O)N1CCN(c2nccc(NCc3ccccc3)n2)CC1` has an IC50 of > 100000 nM (BCHE; enzyme activity, inhibitor).
With `CN(CCCCNC(=O)c1cc2ccccc2[nH]1)[C@@H]1Cc2cccc3[nH]c(=O)n(c23)C1` the IC50 was > 9200 nM (DRD1; ligand displacement, radioligand).
The IC50 of `CCN(CC)CCCC[C@H](NC(=O)[C@H](CC(C)C)NC(=O)[C@H](C)NC(=O)[C@H](Cc1ccccc1)NC(=O)c1ccc(C(C)(C)C)cc1)C(=O)N[C@@H](CO)C(=O)OC` is reported as 560 nM (Chromobox protein homolog 8 (Homo sapiens, UniProt Q9HC52); ligand displacement, TR-FRET).
For `Cc1cc(Nc2cc(CN3CCOCC3)c3nc(C)c(Cc4ccc(Cl)cc4F)n3n2)n[nH]1`, the IC50 was 95 nM (NTRK2; enzyme activity, inhibitor, TR-FRET).
`Cc1cc2c(F)c(Oc3ncnn4cc(OC[C@@H](C)O)c(C)c34)ccc2[nH]1` has an IC50 of 5950 nM (CYP2B6; enzyme activity, inhibitor, fluorescence; 15 min).
`Cc1cccc2nc(-c3ccc(S(C)(=O)=O)cc3)c(Nc3ccccc3)n12` gave an IC50 of 24600 nM (PTGS1; enzyme activity, inhibitor, fluorescence).
The IC50 of `CCCC[C@H](NC(=O)[C@H](C)c1c(C)[nH]c2ccc(O)cc12)c1ncc(-c2cc3ccccc3nc2OC)[nH]1` is reported as 2690 nM (Prostaglandin E2 receptor EP1 subtype (PTGER1, Homo sapiens, UniProt P34995); enzyme activity).
`O=S1(=O)CCN(c2nccc(NCc3ccccc3)n2)CC1` gave an IC50 of > 100000 nM (BCHE; enzyme activity, inhibitor).
With `CN(C)CC#Cc1ccc2[nH]c3c(c2c1)-c1nc(N)ncc1CCC3` the IC50 was > 10000 nM (Dual specificity mitogen-activated protein kinase kinase 2 (MAP2K2, Homo sapiens, UniProt P36507); enzyme activity, inhibitor, radiometric).
The IC50 of `COCCN1CCN(c2nccc(NCc3ccccc3)n2)CC1` is reported as > 100000 nM (BCHE; enzyme activity, inhibitor).
`CC1=C[C@@]2(C[C@H](C)[C@H]3CC=C(C)[C@@H](O[C@@H]4O[C@H](CO)[C@@H](O)[C@H](O)[C@H]4O)[C@@H]3O2)OC1=O` has an IC50 of 90500 nM (PTPN11; enzyme activity, inhibitor).
For `O=C(NO)c1ccc(CN(c2cnccn2)c2cnccn2)cc1`, the IC50 was > 10000 nM (SIRT3; enzyme activity, inhibitor, fluorescence).
For `Oc1cc2c(cc1OCC(F)F)CCN1Cc3c(c(Br)cc(O)c3OCC(F)F)C[C@@H]21`, the IC50 was 230 nM (DRD1; cAMP, antagonist, TR-FRET).
For `CC1Cc2ccccc2N1C(=O)NCCCCN(C)[C@@H]1Cc2cccc3[nH]c(=O)n(c23)C1` (mixture of isomers), the IC50 was > 10000 nM (DRD1; ligand displacement, radioligand).
For `Cc1c(Br)cc(NC(=O)C(c2ccccc2)S(=O)(=O)O)cc1Br` (centres unmarked), the IC50 was > 200000 nM (Tyrosine-protein phosphatase non-receptor type 9 (PTPN9, Homo sapiens, UniProt P43378); enzyme activity, inhibitor, absorbance).
The IC50 of `CC(C)(C)n1nc(-c2ccc3nc(OC4CC4)ccc3c2)c(C(N)=O)c1N` is reported as > 10000 nM (Calcium/calmodulin-dependent protein kinase type 1D (CAMK1D, Homo sapiens, UniProt Q8IU85); cell-free assay).
`C=C(NC(=O)[C@H](CCCCNC(=S)NCCCCCCCCCCCC)NS(C)(=O)=O)C(=O)N[C@@H](CCCNC(=N)N)C(N)=O` has an IC50 of 2900 nM (SIRT3; enzyme activity, inhibitor).
`Cc1cnc(-c2ccc(-c3ccc(NC(=O)Nc4c(F)cc(F)cc4F)cc3F)c3c2C(=O)NC3)[nH]1` has an IC50 of 6.5 nM (NTRK2; enzyme activity, inhibitor).
With `CSc1ccc(/C=C2/C(C)=C(CC(=O)O)c3cc(F)ccc32)cc1` the IC50 was > 100000 nM (cGMP-inhibited 3',5'-cyclic phosphodiesterase 3B (PDE3B, Homo sapiens, UniProt Q13370); enzyme activity, inhibitor).
`N#CC1(c2ccc(NC(=O)c3cccnc3NCc3ccncc3)cc2)CCCC1` gave an IC50 of 210 nM (Mitogen-activated protein kinase kinase kinase 20 (MAP3K20, Homo sapiens, UniProt Q9NYL2); enzyme activity, inhibitor, mass spectrometry).
The IC50 of `O=Cc1ccc2[nH]ncc2c1` is reported as ~350000 nM (RPS6KA3; enzyme activity, inhibitor).
`C[C@@H](O)[C@@H]1NC(=O)[C@H](CCCCN)NC(=O)[C@@H](Cc2c[nH]c3ccccc23)NC(=O)[C@H](Cc2ccc(O)cc2)NC(=O)[C@@H](NC(=O)[C@@H](Cc2ccccc2)NC(=O)CCC(C(=O)O)N2CCN(CC(=O)O)CCN(C(CCC(=O)O)C(=O)O)CC2)CSSC[C@@H](C(=O)N[C@H](CO)[C@@H](C)O)NC1=O` (some centres unmarked) has an IC50 of 33.7 nM (Somatostatin receptor type 2; ligand displacement, radioligand).
For `C=CC(=O)Nc1cc(Nc2nccc(Nc3cc(Cl)c(F)cc3C(C)(C)O)n2)c(OC)cc1N1CC[C@@H](N(C)C)C1`, the IC50 was > 30000 nM (CYP2B6; enzyme activity, inhibitor; human, liver microsomes).
For `CCOC(F)(F)c1nnc2cnc(-c3cnc(OCC(F)(F)F)c(F)c3)cn12`, the IC50 was 145 nM (Sodium channel protein type 8 subunit alpha (Scn8a, Mus musculus, UniProt Q9WTU3); ion current, inhibitor, patch clamp).
For `FC(F)(F)c1ccc(CN2CCN(c3nccc(NCc4ccccc4)n3)CC2)cc1`, the IC50 was > 100000 nM (BCHE; enzyme activity, inhibitor).
With `CCN(CC)c1ccc(C=O)cc1` the IC50 was 15100 nM (Aldehyde dehydrogenase, dimeric NADP-preferring (ALDH3A1, Homo sapiens, UniProt P30838); enzyme activity, inhibitor, absorbance).
For `COc1ccc(COc2c(OC)ccc3c2C[C@@H](C(=O)O)N(c2nc4ccc(C#N)cc4o2)C3)cn1`, the IC50 was 46 nM (Type-2 angiotensin II receptor (AGTR2, Homo sapiens, UniProt P50052); cell-free assay, TR-FRET).
`CCCCCCCCCCCCNC(=S)NCCCC[C@H](NC(C)=O)C(=O)N[C@@H](C)C(=O)N[C@@H](CCCNC(=N)N)C(N)=O` gave an IC50 of 2200 nM (SIRT3; enzyme activity, inhibitor).
The IC50 of `O=C1Nc2ccc(I)cc2/C1=C/c1cc(Br)c(O)c(Br)c1` is reported as 1000 nM (Ribosomal protein S6 kinase alpha-3, N-terminal kinase domain (RPS6KA3, Homo sapiens, UniProt P51812); enzyme activity, inhibitor, FP).
